Among the data in ChEMBL document CHEMBL1149027, “Anti-AIDS agents, 10. Acacetin-7-O-beta-D-galactopyranoside, an anti-HIV principle from Chrysanthemum morifolium and a structure-activity correlation with some related flavonoids” (J Nat Prod, 1994) are EC50, IC50 and selectivity ratio values, retold here.

Data set [1] relates to Human immunodeficiency virus 1. The experiment in a line: Antiviral activity against HIV1 3B infected in human H9 cells assessed as inhibition of viral replication after 3 days by p24 antigen capture assay. The settings on record: Human immunodeficiency virus 1, 3B, H9, 72 h. The data set is classed as functional, organism-based.
For data set [2], the system named is H9. The experiment in a line: Cytotoxicity against human H9 cells after 3 days. Conditions: H9, 72 h. The class given is cell-based. The method in brief: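 Uninfected H9 lymphocytes, given the same 1 h mock incubation at 37° and washing, resuspended at 4 × 10^5 cells/ml. Cultured 3 days at 37° with compound. Cell density counted; IC50 = concentration inhibiting uninfected growth by 50%.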

Data set [3] is described as follows: Therapeutic index, ratio of IC50 for human H9 cells to EC50 for HIV1 3B. The data set is classed as cell-based. The settings on record: read-out: TI.

The EC50 is the concentration needed to bring the measured effect to its halfway point. As a reminder, the IC50 is the concentration at which inhibition is half-maximal. A higher IC50 goes with lower potency.

For the compound `COc1ccc([C@@H]2CC(=O)c3c(O)cc(O[C@@H]4O[C@H](CO[C@@H]5O[C@@H](C)[C@H](O)[C@@H](O)[C@H]5O)[C@@H](O)[C@H](O)[C@H]4O)cc3O2)cc1O` [HESPERIDIN], the EC50 in data set [1] is above 164 µM. The IC50 in data set [2] is above 164 µM.
In the case of `O=c1c(O)c(-c2cc(O)c(O)c(O)c2)oc2cc(O)cc(O)c12` [MYRICETIN], in data set [1], the EC50 came to 35 µM. Further, in data set [2], the IC50 is 69 µM. Further, in data set [3], the selectivity ratio was determined as 2.
For `O=c1cc(-c2ccc(F)cc2)oc2cc(O)cc(O)c12`, in that order: 4 µM, 13 µM and 3.
As for `CCCc1cc(=O)c2c(O)cc(O)cc2o1`, in data set [1], the EC50 amounted to 27 µM. In data set [2], this compound had an IC50 of 73 µM. Also, the selectivity ratio in data set [3] is 3.
As to `O=C(O)[C@H]1O[C@@H](Oc2cc3oc(-c4ccccc4)cc(=O)c3c(O)c2O)[C@H](O)[C@@H](O)[C@@H]1O` [BAICALIN], in data set [1], the EC50 was 112 µM. In data set [2], this compound registered a half-inhibitory concentration (IC50) of 72 µM. Further, the selectivity ratio in data set [3] is below 1.
As for `O=c1cc(-c2ccc(O)cc2)oc2cc(O)cc(O)c12` [APIGENIN], the EC50 in data set [1] is 9 µM. Also, the midpoint of inhibition in data set [2], the IC50, lay at 35 µM. In data set [3], the selectivity ratio was determined as 4.
With `COc1ccc(-c2cc(=O)c3c(O)cc(O[C@@H]4O[C@H](CO)[C@H](O)[C@H](O)[C@H]4O)cc3o2)cc1`, in data set [1], the EC50 worked out at 8 µM. In data set [2], this compound had an IC50 of 37 µM. Moreover, the selectivity ratio in data set [3] was 5.
With `O=C(CNC(=O)OCc1ccccc1)Oc1cc(O)c2c(=O)cc(-c3ccccc3)oc2c1`, the EC50 in data set [1] amounted to 9 µM. Also, half-maximal inhibition in data set [2] (IC50) was put at 30 µM. For the same compound, the selectivity ratio in data set [3] worked out at 3.
On to `O=c1c(O)c(-c2ccc(O)c(O)c2)oc2cc(O)ccc12` [FISETIN], for which the EC50 in data set [1] stood at 122 µM. Besides, in data set [2], the IC50 was determined as 157 µM. Further, in data set [3], the selectivity ratio is 1.
The like results for `O=c1cc(-c2ccc(O)c(O)c2)oc2cc(O[C@@H]3O[C@H](CO)[C@@H](O)[C@H](O)[C@H]3O)cc(O)c12` [GALUTEOLIN] were, in that order, 7 µM, 25 µM and 3.
As to `O=c1cc(-c2ccccc2)oc2cc(O)cc(O)c12` [CHRYSIN], in data set [1], the EC50 is 5 µM. Further, the IC50 in data set [2] was determined as 47 µM. Besides, the selectivity ratio in data set [3] was determined as 9.
Turning to `O=c1c(O)c(-c2ccccc2)oc2ccccc12` [FLAVONOL], the EC50 in data set [1] was 13 µM. This compound showed an IC50 in data set [2] of 17 µM. The selectivity ratio in data set [3] was found to be 1.
Regarding `CC(=O)Oc1cc(OC(C)=O)c2c(=O)cc(-c3ccccc3)oc2c1` [CHRYSIN DIACETATE], in data set [1], the EC50 was determined as 56 µM. Further, the IC50 in data set [2] is above 373 µM.
As to `O=c1cc(C2CCCCC2)oc2cc(O)cc(O)c12`, the EC50 in data set [1] turned out to be 19 µM. Further, it took 42 µM to reach half-maximal inhibition in data set [2] (IC50). Also, in data set [3], the selectivity ratio was 2.
On to `COc1ccc(-c2cc(=O)c3c(O)cc(O[C@@H]4O[C@H](CO[C@@H]5O[C@H](C)[C@@H](O)[C@H](O)[C@@H]5O)[C@@H](O)[C@H](O)[C@H]4O)cc3o2)cc1`, for which, in data set [1], the EC50 was above 231 µM. Moreover, the IC50 in data set [2] was above 231 µM.
As for `O=c1cc(-c2ccc(O)c(O)c2)oc2cc(O)cc(O)c12` [LUTEOLIN], the EC50 in data set [1] came out at 10 µM. Further, the IC50 in data set [2] was 16 µM. Further, in data set [3], the selectivity ratio was found to be 2.
On to `O=c1cc(-c2ccccc2)oc2ccccc12` [FLAVONE], for which the EC50 in data set [1] is 50 µM. The compound also returned an IC50 in data set [2] of 68 µM. The selectivity ratio in data set [3] stood at 1.
Turning to `O=c1cc(-c2ccccc2)oc2c(O)c(O)ccc12` [7,8-DIHYDROXYFLAVONE], the EC50 in data set [1] turned out to be 10 µM. In data set [2], this compound returned an IC50 of 14 µM. The selectivity ratio in data set [3] amounted to 1.
Take `Oc1cc(O)c2c(c1)O[C@H](c1ccc(O)c(O)c1)[C@@H](O)C2` [CIANIDANOL]: in data set [1], the EC50 is above 345 µM. This compound also returned an IC50 in data set [2] above 345 µM.
Consider `O=C1C[C@@H](c2ccc(O)cc2)Oc2cc(O)cc(O)c21` [NARINGENIN], for which the EC50 in data set [1] was 92 µM. This compound returned an IC50 in data set [2] of 294 µM. Moreover, in data set [3], the selectivity ratio is 3.
For `O=c1cc(-c2cccc(Cl)c2)oc2cc(O)cc(O)c12`, the half-maximal effective concentration (EC50) in data set [1] is 4 µM. Besides, the IC50 in data set [2] came out at 14 µM. In addition, the selectivity ratio in data set [3] is 3.
In the case of `O=c1c(O)c(-c2ccc(O)c(O)c2)oc2cc(O)cc(O)c12` [QUERCETIN], the EC50 in data set [1] amounted to 132 µM. Besides, the half-inhibitory concentration (IC50) in data set [2] is 132 µM. Also, the selectivity ratio in data set [3] stood at 1.
On to `CC(=O)OC[C@H]1O[C@@H](Oc2cc(OC(C)=O)c3c(=O)cc(-c4ccc(OC(C)=O)c(OC(C)=O)c4)oc3c2)[C@H](OC(C)=O)[C@@H](OC(C)=O)[C@@H]1OC(C)=O`, for which, in data set [1], the EC50 turned out to be 6 µM. Moreover, the IC50 in data set [2] came to 6 µM. Also, the selectivity ratio in data set [3] amounted to 1.
As to `Nc1c(O)cc(O)c2c(=O)cc(-c3ccccc3)oc12`, the EC50 in data set [1] is 11 µM. This compound yielded an IC50 in data set [2] of 34 µM. Moreover, in data set [3], the selectivity ratio is 3.
The like results for `O=c1cc(-c2ccc(Cl)cc2)oc2cc(O)cc(O)c12` were, in that order, 4 µM, 16 µM and 4.
For the compound `Cc1cc(=O)c2c(O)cc(O)cc2o1` [NOREUGENIN], in data set [1], the EC50 was 49 µM. The same compound came in with an IC50 in data set [2] of 214 µM. Besides, the selectivity ratio in data set [3] amounted to 4.
On to `O=c1c(O)c(-c2ccc(O)cc2O)oc2cc(O)cc(O)c12` [MORIN], for which, in data set [1], the EC50 was above 331 µM. The same compound registered an IC50 in data set [2] above 331 µM.
Consider `O=c1c(O)c(-c2ccccc2)oc2cc(O)cc(O)c12` [GALANGIN], for which the EC50 in data set [1] stood at 28 µM. The compound further showed an IC50 in data set [2] of 44 µM. Moreover, the selectivity ratio in data set [3] came out at 2.
For `O=c1cc(-c2ccccc2)oc2c([N+](=O)[O-])c(O)c([N+](=O)[O-])c(O)c12`, the EC50 in data set [1] worked out at 372 µM. Also, the IC50 in data set [2] worked out at 372 µM. In addition, the selectivity ratio in data set [3] was found to be 1.
Turning to `O=c1cc(-c2ccc(O)cc2)oc2cc(O[C@@H]3O[C@H](CO)C(O)[C@H](O)[C@H]3O)cc(O)c12` (single isomer, unassigned) [APIGETRIN], the EC50 in data set [1] was 61 µM. The IC50 in data set [2] is 115 µM. Besides, the selectivity ratio in data set [3] is 2.
For `O=c1cc(-c2ccccc2)oc2c([N+](=O)[O-])c(O)cc(O)c12`, the EC50 in data set [1] worked out at 12 µM. In addition, 12 µM corresponded to half-maximal inhibition in data set [2] (IC50). The selectivity ratio in data set [3] was found to be 1.
For the compound `O=c1cc(-c2ccccc2Cl)oc2cc(O)cc(O)c12`, the EC50 in data set [1] is 5 µM. The same compound gave an IC50 in data set [2] of 17 µM. Moreover, in data set [3], the selectivity ratio came to 3.
As to `Cc1cn([C@H]2C[C@H](N=[N+]=[N-])[C@@H](CO)O2)c(=O)[nH]c1=O` [ZIDOVUDINE], the EC50 in data set [1] was found to be 0.04 µM.
Turning to `O=C1CC(c2ccccc2)Oc2ccccc21` (stereo not drawn) [FLAVANONE], the EC50 in data set [1] was determined as 58 µM. The same compound registered an IC50 in data set [2] of 45 µM. The selectivity ratio in data set [3] stood at 1.
For `O=c1cc(-c2ccc(Br)cc2)oc2cc(O)cc(O)c12`, in that order: 5 µM, 21 µM and 4.
